The species named for experiment [1] is Homo sapiens. The experiment in a line: Selectivity for human CB1 receptor over human progesterone receptor.
A short description of experiment [2]: Selectivity for human CB1 receptor over muscarinic receptor.
The species entered for experiment [3] is Homo sapiens. The experiment in a line: Selectivity for human CB1 receptor over human dopamine D2S receptor.
The species entered for experiment [4] is Homo sapiens. Kind of experiment: Selectivity for human CB1 receptor over human adrenergic beta2 receptor.
A short description of experiment [5]: Selectivity for human CB1 receptor over sigma receptor.
Experiment [6] is filed under the species Homo sapiens. Kind of experiment: Selectivity for human CB1 receptor over human estrogen receptor.
The nature of experiment [7]: Selectivity for human CB1 receptor over opiate receptor.
The species entered for experiment [8] is Homo sapiens. Kind of experiment: Selectivity for human CB1 receptor over human CCK2 receptor.
The species entered for experiment [9] is Homo sapiens. Kind of experiment: (§1) Selectivity for human CB1 receptor over human CB2 receptor.
A short description of experiment [10]: Selectivity for human CB1 receptor over K ATP channel.
A short description of experiment [11]: Selectivity for human CB1 receptor over chloride channel.
A short description of experiment [12]: Selectivity for human CB1 receptor over Kv channel.
The subject of the next experiment is Rattus norvegicus. The experiment in a line: Reduction in progression of body weight in diet-induced obesity Sprague-Dawley rat model at 10 mg/kg, po for 16 days. Also noted: dose 10 mg/kg. The format is functional, organism-based. The method in brief:
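Obese Sprague-Dawley rats (HFD 10 weeks from 3 weeks old, selected as >2 SD above chow controls), n = 9 per group, gavage-adapted 3 days, then dosed daily by gavage at 5:00 p.m. for 16 days in water with 7.5% gelatine and 0.62% NaCl, 2 mL/kg; body weight and food intake recorded daily.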

The next experiment relates to Mus musculus. Kind of experiment: Reversal of CP-55940-induced hypothermia in NMRI mouse assessed as rectal temperature at 30 mg/kg, ip. The format is functional. The settings on record: route intraperitoneal, read-out: ID50 (the source's name). The method in brief: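 Mice housed eight per group, eight per dose, habituated at least 2 h. Test compound in 0.3% Tween 80 (10 mL/kg) given 90 min before CP 55940 (0.3 mg/kg iv, same vehicle). Body temperature read 20 min before compound, just before CP 55940, and 20 min after it.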

The species entered for experiment [13] is Homo sapiens. The experiment is described as §1. The source holds these as a separate data set.
The nature of experiment [14]: Selectivity for human CB1 receptor over choline transporter.
The nature of experiment [15]: Selectivity for human CB1 receptor over neuronal N receptor.
Experiment [16] can be described thus: Selectivity for human CB1 receptor over histamine H2 receptor.

Active and inactive are the calls of the source. No cut-off for these calls is given here.

With `O=C(c1cc2c(cc1F)O[C@](c1ccc(F)cc1)(c1ccc(Cl)cc1Cl)O2)N1CCOCC1`, the Selectivity ratio (in the experiment filed under Homo sapiens [1]; in [2]; in the experiment listed under Homo sapiens [3]; in the experiment filed under Homo sapiens [4]; in experiment [5]; in the experiment listed under Homo sapiens [6]) was 300 each time. The Selectivity ratio in experiment [7] is 300; in the experiment filed under Homo sapiens [8] it was 300; in the experiment filed under Homo sapiens [9], over 1000; in experiment [10], 300; in [11] it was 300; in experiment [12], 300. Moreover, the Selectivity ratio in the experiment filed under Homo sapiens [13] was 1000; in experiment [14] it was 300; in experiment [15] it was 300; in experiment [16], 300. In the experiment on Rattus norvegicus, the result was Active. Besides, in the experiment on Mus musculus, the ED50 was determined as 4 mg/kg.

These data come from ChEMBL document CHEMBL1142431, “Benzodioxoles: novel cannabinoid-1 receptor inverse agonists for the treatment of obesity” (J Med Chem, 2008).
